In brackets after ≈: the same amount, converted by molar mass.

The term inhibition denotes the percentage by which the read-out fell short of the control. Read a low inhibition as a weak effect. For orientation: MIC means the smallest concentration in the dilution series that meets the test's criterion for growth inhibition. Read a low MIC as a more susceptible organism.

The target in the first experiment is T1, Enoyl-[acyl-carrier-protein] reductase [NADH] (Mycobacterium tuberculosis) (UniProt P9WGR1).
T1 sequence (whole entry): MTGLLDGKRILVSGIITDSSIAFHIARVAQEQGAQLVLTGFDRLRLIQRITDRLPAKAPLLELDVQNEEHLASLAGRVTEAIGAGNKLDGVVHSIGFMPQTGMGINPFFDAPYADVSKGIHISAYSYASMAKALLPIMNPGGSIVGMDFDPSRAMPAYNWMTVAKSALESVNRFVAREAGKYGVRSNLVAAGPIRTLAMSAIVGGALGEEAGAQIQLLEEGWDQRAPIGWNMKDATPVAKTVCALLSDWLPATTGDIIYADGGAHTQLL
Kind of experiment: Inhibition of Mycobacterium tuberculosis InhA expressed in Escherichia coli using trans-2-dodecenoyl-coenzyme-A as substrate at 5 uM. A digest of the protocol:
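Recombinant M. tuberculosis wild-type InhA purified from E. coli. Reaction started by adding InhA (100 nM final) to DD-CoA (50 μM final), NADH (250 μM final) and inhibitor in 30 mM PIPES, 150 mM NaCl, pH 6.8. Percent inhibition taken from initial velocity against a no-inhibitor control. Run in triplicate.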
Regarding `O=C1CC(C2c3ccccc3-c3ccccc32)C(=O)N1c1cc(Cl)cc(Cl)c1` (stereo not given), the inhibition worked out at 31%.

The next experiment has as its system Mycobacterium tuberculosis. The experiment in a line: Antimicrobial activity against Mycobacterium tuberculosis H37Rv by two-fold serial dilution method. It is filed as functional. A digest of the protocol: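 Compounds dissolved in DMSO. Single colony grown in Middlebrook 7H9 with 0.05% Tween 80 and 10% OADC at 37 °C, no shaking, to ~10^8 CFU/mL (OD600 0.8–1.0). Diluted to ~10^7 CFU/mL; 1 μL streaked onto 7H11 agar (0.5% glycerol, 10% OADC) with two-fold serial compound dilutions. MIC is the lowest concentration inhibiting growth. Repeated three times.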
`O=C(CN1C(=O)CC(C2c3ccccc3-c3ccccc32)C1=O)c1ccccc1` (stereo not given): the MIC is over 41.9 µM. On the same count and under the same terms, for `O=C(CC(C(=O)O)C1c2ccccc2-c2ccccc21)Nc1ccc(F)cc1` (stereo not given) the value was 42.6 µM (≈ 16 µg/mL); for `O=C1CC(C2c3ccccc3-c3ccccc32)C(=O)N1` (stereo not given), 30.4 µM (≈ 8 µg/mL). Still for that read-out and setting: as for `O=C(CC(C(=O)O)C1c2ccccc2-c2ccccc21)Nc1cc(Cl)cc(Cl)c1` (stereo not given), the figure is 4.7 µM (≈ 2 µg/mL); as for `O=C1CC(C2c3ccccc3-c3ccccc32)C(=O)N1CCc1c[nH]c2ccccc12` (stereo not given), over 39.4 µM.

Molecule `CCCCCCCCCN1C(=O)CC(C2c3ccccc3-c3ccccc32)C1=O` (stereo not given) gave an MIC of 41.1 µM (≈ 16 µg/mL). `O=C1CC(C2c3ccccc3-c3ccccc32)C(=O)N1c1ccc(F)cc1` (stereo not given) registered an MIC of over 44.8 µM.

The molecule `O=C(CC(C(=O)O)C1c2ccccc2-c2ccccc21)NCCc1c[nH]c2ccccc12` (stereo not given) showed a minimum inhibitory concentration (MIC) of 37.7 µM (≈ 16 µg/mL). Molecule `O=C(Cc1ccccc1)N1C(=O)CC(C2c3ccccc3-c3ccccc32)C1=O` (stereo not given) returned an MIC of 41.9 µM (≈ 16 µg/mL). Same read-out and setting: for `CCCCCCCCC(=O)N1C(=O)CC(C2c3ccccc3-c3ccccc32)C1=O` (stereo not given) the value was 39.7 µM (≈ 16 µg/mL); for `COc1cc(N2C(=O)CC(C3c4ccccc4-c4ccccc43)C2=O)cc(OC)c1OC` (stereo not given), 37.3 µM (≈ 16 µg/mL); for `O=C1CC(C2c3ccccc3-c3ccccc32)C(=O)N1c1cc(Cl)cc(Cl)c1` (stereo not given), 19.6 µM (≈ 8 µg/mL). Same read-out and setting: as for `COc1cc(CN2C(=O)CC(C3c4ccccc4-c4ccccc43)C2=O)cc(OC)c1` (stereo not given), the figure is over 38.7 µM; as for `O=C1CC(C2c3ccccc3-c3ccccc32)C(=O)N1Cc1ccccc1` (single isomer, unassigned), 45.3 µM (≈ 16 µg/mL). Still for that read-out and setting: for `O=C(CC(C(=O)O)C1c2ccccc2-c2ccccc21)NNC(=O)c1ccncc1` (stereo not given) the value was 10 µM (≈ 4.01 µg/mL); for `O=C(c1ccc2[nH]ccc2c1)N1CCN(C2c3ccccc3-c3ccccc32)CC1`, over 40.7 µM. Molecule `O=C1CC(C2c3ccccc3-c3ccccc32)C(=O)N1C(=O)c1ccccc1` (racemic) registered a minimum inhibitory concentration (MIC) of 5.4 µM (≈ 1.98 µg/mL). On the same count and under the same terms, for `O=C1CC(C2c3ccccc3-c3ccccc32)C(=O)N1C(=O)c1ccc2[nH]ccc2c1` (stereo not given) the value was 39.4 µM (≈ 16 µg/mL). The same measure, in the same setting: for `O=C(O)CC(C(=O)O)C1c2ccccc2-c2ccccc21` (stereo not given) the value was 28.3 µM (≈ 7.99 µg/mL).

(Values after ChEMBL document CHEMBL3085705, “Design, chemical synthesis of 3-(9H-fluoren-9-yl)pyrrolidine-2,5-dione derivatives and biological activity against enoyl-ACP reductase (InhA) and Mycobacterium tuberculosis” (2013).)
